Most compounds without a hit are left out; they make up all but 3% or so of the library.
Kir21 block – Kir2.1 (mouse) channel inhibition; P35561; HEK293-Kir2.1, FluxOR thallium flux fluorescence; active compounds read low; B-score at 10 µM; 310,000 tested, 0.85% active; AID 1672;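 active = fluorescence ratio B-score at or below minus 3 SD of library scores, with starting-brightness B-score within 2 SD, cut at about -4.2 in these data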;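 also: channel flux triggered by added potassium and thallium sulfate stimulus; B-score of peak minus minimum fluorescence over baseline after thallium stimulus; more negative B-score means stronger Kir2.1 block with less thallium influx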
TRPC4 block – blocks the mouse TRPC4 cation channel | Q9QUQ5 | HEK293 TRPC4beta/mu-opioid, DAMGO-evoked Fluo4 calcium flux; active compounds read low | B-score at 10 µM | 300,000 tested, 0.39% active;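 active = B-score over 3 SD under the library average, no early fluorescence shift, positive overall ratio signal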
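Test system – stable TRPC4beta/mu-opioid receptor HEK293 cells · Probe or stimulus – DAMGO, a submaximal dose followed by a maximal one · Dosing – one concentration per compound · Signal – Fluo4 calcium fluorescence by kinetic imaging, 5 s 1 Hz baseline · Evaluation – per-well B score of integrated baseline-normalized Fluo4 ratio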
TRPC4 act – opens the mouse TRPC4 cation channel; Q9QUQ5; HEK293 TRPC4beta/mu-opioid, Fluo4 calcium fluorescence; active compounds read high; B-score at 10 µM; 310,000 tested, 0.49% active;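 active = B-score above 5 SD of library B-scores, and initial fluorescence ratio not above library mean plus 5 SD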;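 also: positive B-score marks a calcium rise read as TRPC4 activation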
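Technique: kinetic Fluo4 calcium fluorescence; Test system: TRPC4beta and mu-opioid receptor HEK293 stable cells; Measure: B-scored integrated calcium fluorescence ratio; Benchmarks: low control buffer alone, high control maximal DAMGO; Schedule: 45 min room-temperature Fluo4 loading, 110 s read.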
TRPC6 activator – activates the mouse TRPC6 cation channel | Q61143 | HEK293-TRPC6 membrane potential dye fluorescence; active compounds read high | B-score at 10 µM | 310,000 tested, 0.13% active | AID 2550;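 active = B-score of the integrated fluorescence ratio above library mean plus 3 SD, and starting fluorescence ratio within library mean plus 5 SD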;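 also: higher score means more depolarization so channel activation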
Target sequence (Q61143 whole entry, looked up): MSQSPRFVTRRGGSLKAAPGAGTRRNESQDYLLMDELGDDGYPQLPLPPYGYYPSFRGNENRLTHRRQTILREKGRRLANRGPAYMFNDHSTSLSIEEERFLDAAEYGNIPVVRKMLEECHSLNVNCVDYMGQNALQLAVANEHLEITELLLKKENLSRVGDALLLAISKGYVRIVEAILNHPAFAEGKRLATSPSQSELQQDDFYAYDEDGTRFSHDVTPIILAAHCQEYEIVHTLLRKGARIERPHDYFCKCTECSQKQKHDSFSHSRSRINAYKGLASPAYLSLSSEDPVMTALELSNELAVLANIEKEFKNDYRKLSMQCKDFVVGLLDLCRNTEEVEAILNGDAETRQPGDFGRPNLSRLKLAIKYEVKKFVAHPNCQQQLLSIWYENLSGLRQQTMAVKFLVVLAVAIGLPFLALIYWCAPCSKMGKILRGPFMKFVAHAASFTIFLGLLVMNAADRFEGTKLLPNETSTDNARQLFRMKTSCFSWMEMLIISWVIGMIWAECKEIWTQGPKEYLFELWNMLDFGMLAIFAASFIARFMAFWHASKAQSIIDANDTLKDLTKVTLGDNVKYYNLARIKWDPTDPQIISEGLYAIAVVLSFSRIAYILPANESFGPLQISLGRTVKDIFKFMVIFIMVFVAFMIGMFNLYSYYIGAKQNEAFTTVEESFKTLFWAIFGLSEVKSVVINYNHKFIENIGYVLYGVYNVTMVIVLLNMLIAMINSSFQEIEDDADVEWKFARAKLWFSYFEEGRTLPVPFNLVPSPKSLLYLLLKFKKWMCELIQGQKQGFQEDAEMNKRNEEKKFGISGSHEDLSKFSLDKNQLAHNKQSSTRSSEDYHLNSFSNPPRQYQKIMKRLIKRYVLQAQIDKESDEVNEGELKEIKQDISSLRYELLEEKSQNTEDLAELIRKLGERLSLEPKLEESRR
TRPC6 inhibitor – inhibitors of mouse TRPC6 channel; 310,000 tested, 1.1% active; HEK293-TRPC6, membrane potential dye, ACh-evoked depolarization; active compounds read low; AID 2553; Q61143; B-score at 10 µM;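 active = B-score under library mean minus 3 SD, initial fluorescence not abnormally high, positive integrated signal ratio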;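 also: B-score derived from integrated fluorescence ratio over the kinetic read; more negative B-score means stronger inhibition of depolarization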
TRPC4 potent – allosteric potentiators of mouse TRPC4 channel. HEK293 TRPC4beta/mu-opioid, DAMGO EC20, Fluo-4 Ca2+ flux; active compounds read high. B-score at 10 µM. 310,000 tested, 0.42% active. Q9QUQ5. AID 2227;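 active = B-score of calcium response area above 5 SD of library B-scores, with initial fluorescence ratio within 5 SD of library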;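 also: B-score of integrated fluorescence ratio over time as area under calcium response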
TRPC4 sel inh 2 – second selectivity test of TRPC6 inhibitors: effect on mouse TRPC4. 920 tested, 42% active. AID 2776. HEK293 TRPC4/MOR, membrane potential dye fluorescence; channel activated by saturating DAMGO dose. inhibition, % at 10 µM. shares compounds with TRPC6 inhibitor;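 active = compounds whose fluorescence signal differed from control wells by over 3 SD, either direction, in both duplicate plates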
TRPC4 spec – tests whether TRPC6 inhibitors also affect mouse TRPC4. AID 2777. HEK293 TRPC4/mu-opioid, membrane potential fluorescence. shares compounds with TRPC6 inhibitor. 920 tested, 61% active. activity change, negative = inhibition, % at 10 µM;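 active = rise or fall in signal beyond 3 SD of buffer-only wells in both replicate plates, either sign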;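 also: integrated kinetic ratio of fluorescence range over baseline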
HEK293 MPD ctr 2-1 – second counter-screen for TRPC6 inhibitors: parental HEK293 cells | parental HEK293 membrane potential dye fluorescence; maximal acetylcholine challenge after compound addition | shares compounds with TRPC6 inhibitor | signal change vs control, % at 10 µM | 920 tested, 31% active;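 active = membrane potential signal moving either way by over 3 SD of the maximum-effect control, in both duplicate plates, meaning non-specific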
HEK293 MPD ctr-1 – parental HEK293 nonspecific activity of TRPC6 inhibitors; shares compounds with TRPC6 inhibitor; membrane potential signal change, % at 10 µM; 920 tested, 60% active; parental HEK293 membrane potential dye fluorescence;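 active = membrane potential signal shifting up or down by more than 3 SD of buffer-only wells, on both duplicate plates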
HEK293 MPD ctr-2 – counter-screen for TRPC6 modulators: effect in parental HEK293 cells; shares compounds with TRPC6 inhibitor; membrane potential dye fluorescence; membrane potential signal change, % at 10 µM; 2,400 tested, 51% active; AID 488924;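 active = membrane potential signal moves up or down beyond 5 SD from buffer-only wells, on both duplicate plates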
HEK293 MPD ctr 2-2 – second check of TRPC6 modulator effects in parental HEK293 cells; shares compounds with TRPC6 inhibitor; membrane potential dye fluorescence; after compound, maximal acetylcholine stimulation; inhibition, % at 10 µM; 2,400 tested, 14% active;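 active = membrane potential signal drops by more than 5 SD from the mean control signal, in both duplicate plates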;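 also: plate controls were acetylcholine ECmax control wells for no effect and buffer only wells for full effect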
TRPC4 ctr mod – tests whether TRPC6 modulators also affect mouse TRPC4 | 2,400 tested, 69% active | HEK293 TRPC4/mu-opioid, membrane potential fluorescence | percent change from control (negative = decrease, positive = increase), % at 10 µM | shares compounds with TRPC6 inhibitor;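 active = membrane potential signal moved up or down beyond 5 SD of buffer control wells, in both duplicate plates, actives on both sides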;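 also: plate controls were assay buffer wells for no effect and DAMGO maximal-effect wells for full effect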
TRPC4 ctr inh 2 – second selectivity test of TRPC6 modulators against mouse TRPC4; HEK293 TRPC4/mu-opioid, membrane potential dye fluorescence; stimulated with maximal-effect DAMGO; shares compounds with TRPC6 inhibitor; inhibition, % at 10 µM; AID 488928; 2,400 tested, 55% active;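 active = drop in membrane potential signal beyond 5 SD of the control wells in both duplicate plates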;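 also: TRPC4 counter screen for TRPC6 hits run under conditions tuned for TRPC6 not TRPC4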
TRPC6 inh conf – confirmation of mouse TRPC6 inhibitors | HEK293-TRPC6, membrane potential dye, ACh-evoked depolarization | 3,300 tested, 43% active | AID 488960 | inhibition, % at 10 µM | shares compounds with TRPC6 inhibitor;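 active = fluorescence ratio falls more than 5 SD below the full-stimulation control mean, in both duplicate runs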;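 also: integrated fluorescence ratio of peak minus minimum over baseline after agonist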
TRPC6 act conf – confirmation of mouse TRPC6 activators; shares compounds with TRPC6 inhibitor; HEK293-TRPC6 membrane potential dye fluorescence, FDSS; activation, % at 10 µM; 2,800 tested, 11% active; AID 488961;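 active = ratio signal rise beyond 5 SD above unstimulated control wells' mean, seen in both duplicate runs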;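 also: plate controls were buffer EC0 wells for no effect and acetylcholine ECmax response for full effect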
Numbers without * were called inactive; i = inactive; x = no result shown.

SMILES | Kir21 block | TRPC4 block | TRPC4 act | TRPC6 activator | TRPC6 inhibitor | TRPC4 potent | HEK293 MPD ctr-2 | HEK293 MPD ctr 2-2 | TRPC4 ctr mod | TRPC4 ctr inh 2 | TRPC6 inh conf | TRPC6 act conf | others
Cc1cc(=O)oc2cc(O)c(N=Nc3ccccc3)cc12 | -1.27 | i | i | i | i | i | x | x | x | x | x | x
COc1ccc(C(=O)C2CCCN(Cc3cccn3-c3ccc(Cl)cn3)C2)c(OC)c1 (stereo not drawn) | -2.27 | i | i | i | -5.79* | i | 134.5%* | i | 14.5%* | 89.0%* | 53.0%* | x
COc1cc2nc(Nc3cccc(F)c3)nc(N)c2cc1OC | -1.67 | i | i | i | -6.47* | i | i | i | i | 47.0%* | 52.0%* | i
Cc1cc(C)nc(S/C=C/C(=O)c2ccc(F)cc2)n1 | -0.63 | i | i | i | i | i | x | x | x | x | x | x
CC1CC(O)(CC(O)(c2ccccc2)c2ccccc2)C(C)CN1C (stereo not drawn) | 0.96 | i | i | i | i | i | x | x | x | x | x | x
Cn1c(=Nc2ccc(N3CCOCC3)cc2)ccc2ccccc21 | 0.76 | i | i | i | -5.97* | i | -76.0%* | i | -16.0%* | i | 41.0%* | i
CCCOC(=O)C1=C(C)N(C)C(=O)NC1c1cc2c(cc1[N+](=O)[O-])OCO2 (stereo not drawn) | 0.07 | i | i | i | i | i | x | x | x | x | x | x
COc1cccc2sc(N(CCN(C)C)C(=O)c3ccc4c(c3)CCCC4)nc12 | -0.03 | i | i | i | -6.41* | i | -111.0%* | 97.5%* | -34.0%* | 94.5%* | 86.0%* | i
N=c1c(C(=O)NCC2CCCO2)cc2c(=O)n3ccccc3nc2n1Cc1ccccc1 (stereo not drawn) | 0.03 | i | i | i | -7.4* | i | -125.0%* | 78.0%* | -27.5%* | 38.5%* | 45.0%* | i
C/C(=N\N=c1/scc(C)n1Cc1ccco1)c1cccc([N+](=O)[O-])c1 | -0.57 | i | i | i | i | i | x | x | x | x | x | x
N=C1C(c2nc3ccccc3[nH]2)=C(O)CN1NC(=O)COc1cccc(F)c1 | 2.35 | i | i | i | i | i | x | x | x | x | x | x
O=c1cc(-c2ccccc2)[nH]n1-c1ccc([N+](=O)[O-])cc1 | -0.21 | i | i | i | -7.88* | i | x | x | x | x | 66.5%* | i | TRPC4 sel inh 2=i;TRPC4 spec=11.8%*;HEK293 MPD ctr 2-1=i;HEK293 MPD ctr-1=5.7%*
Cc1ccn2c(CNCC3OCCc4ccccc43)c(C(=O)N3CCCCCC3)nc2c1 (stereo not drawn) | 0.41 | i | i | i | i | i | x | x | x | x | x | x
COC(=O)c1ccc(COC(=O)CNC(=O)c2cccs2)cc1 | -0.59 | i | i | i | -6.21* | i | i | i | -8.0%* | i | i | i
COc1ccccc1CNCc1cc(OC)c(OC)cc1OC | -0.37 | i | i | i | i | i | x | x | x | x | x | x
CN(c1cccc(NS(=O)(=O)c2cccs2)c1)S(C)(=O)=O | 1.8 | i | i | i | -6.1* | i | i | i | i | i | i | i
COc1ccc(C(CNC(=O)c2ccc(NS(=O)(=O)c3ccc(F)c(C)c3)cc2)N2CCOCC2)cc1 (stereo not drawn) | -0.16 | i | i | i | i | i | x | x | x | x | x | x
O=C(NC1CCCC1)c1ccc2c(c1)N(Cc1ccc(F)cc1)CCS2 | -1.43 | i | i | i | i | i | x | x | x | x | x | x
Cc1ccn2c(Nc3ccc4c(c3)OCO4)c(-c3ccc(O)cc3)nc2c1 | 1.91 | i | i | i | -7.11* | i | x | x | x | x | i | i | TRPC4 sel inh 2=i;TRPC4 spec=-13.5%*;HEK293 MPD ctr 2-1=i;HEK293 MPD ctr-1=-154.0%*
COc1ccc(C2=Nn3c([n+](C)c4ccccc43)SC2)cc1 | 2.16 | i | i | i | -7.09* | i | x | x | x | x | 108.8%* | i | TRPC4 sel inh 2=65.5%*;TRPC4 spec=-20.1%*;HEK293 MPD ctr 2-1=-35.5%*;HEK293 MPD ctr-1=-338.0%*
Cc1ccc(O)c(Nc2nc(-c3ccccc3)nc3ccccc23)c1 | -0.07 | i | i | i | i | i | x | x | x | x | x | x
c1ccc(-c2nc(-c3ccccn3)nc(-c3ccccn3)n2)nc1 | -0.75 | i | i | i | -6.74* | i | x | x | x | x | i | i | TRPC4 sel inh 2=i;TRPC4 spec=-18.9%*;HEK293 MPD ctr 2-1=4.0%*;HEK293 MPD ctr-1=-266.0%*
COc1ccc(NC(=O)CN(C)CC(=O)Nc2ccc3c(c2)CCC3)cc1 | -0.36 | i | i | i | i | i | x | x | x | x | x | x
O=c1c2ccccc2nc(SCc2ccc([N+](=O)[O-])cc2)n1CCCO | 0.03 | -6* | i | i | -5.46* | i | i | i | i | 83.5%* | i | i
Cn1cc(CNCc2cnc3ccccn23)c(-c2ccc(Oc3ccccc3)cc2)n1 | -3.29 | i | i | i | i | i | x | x | x | x | x | x
CCc1nnc(NC(=O)CSC(=S)N2CCOCC2)s1 | -0.29 | i | i | i | -6.91* | i | i | i | i | i | i | i
COc1ccc(C(=O)NC(=S)Nc2ccc(CN3CCOCC3)cc2)cc1OC | -0.87 | i | i | i | i | i | x | x | x | x | x | x
Cc1ccc(C(=O)N/C(=C/c2ccc(F)cc2)C(=O)NCc2ccncc2)cc1 | 0.38 | i | i | i | i | i | x | x | x | x | x | x
